Data published in paper PMC7482441 (Pharmacological Research, 2020).

Tests used:
[1] = Population PK / non-compartmental analysis of plasma Rimeporide in DMD boys; type: in vivo, human; settings: for half-life: male, human, plasma, po
In short: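 Sparse plasma sampling: Day 1 pre-dose, 0.5–1, 1–2, 2.5–3.5 and ~6 h post-dose; Day 28 at 0.5–1 and ~6 h. Drug was quantified by a validated LC–MS/MS method. A 3-compartment population model with absorption and first-order elimination was fitted in NONMEM, pooled with healthy-volunteer and heart-failure data.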

KLK6 = assay: Circulating biomarker, baseline vs 4-week treatment; type: in vivo, human; settings: 20 DMD patients, OLink, p-value 0.0004, FDR 0.20
[2] = system: CK T (Creatine Kinase total); assay: as above; type: in vivo, human; settings: 20 DMD patients, Electrophoresis, p-value 0.0007, FDR 0.24
MCP1 = assay: as above; type: in vivo, human; settings: 20 DMD patients, OLink, p-value 0.0016, FDR 0.39
MB (Myoglobin) = assay: as above; type: in vivo, human; settings: 20 DMD patients, OLink, p-value 0.0036, FDR 0.79
IGFBP6 = assay: as above; type: in vivo, human; settings: 20 DMD patients, OLink, p-value 0.0044, FDR 0.89
healthy male subjects = settings: earlier Merck KGaA phase I studies; cited from earlier work
[3] = system: Golden Retriever muscular dystrophy (GRMD) dogs; settings: treatment in a preventing setting; cited from earlier work
animal models = settings: cited from earlier work
[4] = system: sodium-proton exchanger isoform 1 (NHE-1); settings: cited from earlier work

Q: Which “TAT (time above 500 ng/ml over 24 h)” value ([1]; Cohort 1, 150 to 225 mg daily oral, Day 1, mean, N 5) does the source give for [H]/N=C(\N)NC(=O)c1cc(S(C)(=O)=O)c(S(C)(=O)=O)cc1C [Rimeporide] here?
A: Its value is 6.6 h.

Q: What about the “TAT (time above 500 ng/ml over 24 h)” value ([1]; Cohort 1, 150 to 225 mg daily oral, Day 28, mean, N 4) of the same compound?
A: Its value is 8.4 h.

Q: What about the “TAT (time above 500 ng/ml over 24 h)” value ([1]; Cohort 2, 300 to 450 mg daily oral, Day 1, mean, N 5) of the same compound?
A: The value was 17 h.

Q: What about the “TAT (time above 500 ng/ml over 24 h)” value ([1]; Cohort 2, 300 to 450 mg daily oral, Day 28, mean, N 5) of the same compound?
A: Its value is 15 h.

Q: And the “TAT (time above 500 ng/ml over 24 h)” value ([1]; Cohort 3, 450 to 600 mg daily oral, Day 1, mean, N 5)?
A: The value was 18 h.

Q: What about the “TAT (time above 500 ng/ml over 24 h)” value ([1]; Cohort 3, 450 to 600 mg daily oral, Day 28, mean, N 5) of the same compound?
A: Its value is 16 h.

Q: What about the “TAT (time above 500 ng/ml over 24 h)” value ([1]; Cohort 4, 600 to 900 mg daily oral, Day 1, mean, N 5) of the same compound?
A: The value was 19.0 h.

Q: What about the “TAT (time above 500 ng/ml over 24 h)” value ([1]; Cohort 4, 600 to 900 mg daily oral, Day 28, mean, N 5) of the same compound?
A: Its value is 18 h.

Q: What about the “dose linearity of PK” value ([1]; DMD patients) of the same compound?
A: Its value is “dose linear”.

Q: What about the accumulation with time ([1]; DMD patients, repeated dosing 4 weeks) of the same compound?
A: Its accumulation with time is “no sign of any accumulation”.

Q: And the “effect of fed condition on AUC24” value ([1]; fed condition)?
A: Its value is “no impact”.

Q: What about the “effect of fed condition on Cmax” value ([1]; fed condition) of the same compound?
A: Its value is “decrease”.

Q: And the “exposure in children compared to healthy adults” value ([1]; in vivo)?
A: The value was “slightly higher exposure than in adults”.

Q: What about the half-life ([1]; T1/2, Cohort 3, 450 to 600 mg daily oral, Day 1, mean, N 5) of the same compound?
A: Its half-life is 234 min.

Q: And the half-life ([1]; T1/2, Cohort 3, 450 to 600 mg daily oral, Day 28, mean, N 5)?
A: The half-life was 226 min.

Q: What about the half-life ([1]; T1/2, Cohort 4, 600 to 900 mg daily oral, Day 1, mean, N 5) of the same compound?
A: The half-life was 234 min.

Q: And the half-life ([1]; T1/2, Cohort 4, 600 to 900 mg daily oral, Day 28, mean, N 5)?
A: Its half-life is 225 min.

Q: And the “time post dose at which Cmax occurred” value ([1]; oral immediate release capsules, Days 1 and 28)?
A: The value was 1 to 2 h.

Q: And the “KLK6: Term (TRT, linear mixed effect model, Day 28 vs Day 0)” value (KLK6)?
A: Its value is −0.2612.

Q: What about the “CK T: Term (TRT, linear mixed effect model, Day 28 vs Day 0)” value [2] of the same compound?
A: The value was −0.3851.

Q: And the “MCP1: Term (TRT, linear mixed effect model, Day 28 vs Day 0)” value (MCP1)?
A: The value was −0.5675.

Q: What about the “MB: Term (TRT, linear mixed effect model, Day 28 vs Day 0)” value (MB (Myoglobin)) of the same compound?
A: Its value is −0.6763.

Q: And the “IGFBP6: Term (TRT, linear mixed effect model, Day 28 vs Day 0)” value (IGFBP6)?
A: Its value is −0.3144.

Q: What about the maximum tolerated dose (healthy male subjects) of the same compound?
A: Its maximum tolerated dose is “could not be defined”.

Q: What about the cardioprotection [3] of the same compound?
A: The cardioprotection was “confirmed the cardioprotective role”.

Q: What about the “exposure/concentration range with an efficacious response” value (animal models) of the same compound?
A: Its value is 500 to 2500 ng/mL.

Q: What about the NHE-1 inhibition [4] of the same compound?
A: The NHE-1 inhibition was “potent and selective inhibitor”.
